Calls of active or inactive are those of the source. The rule behind the calls is not given here.

Series [1] has as its system L1210. Put plainly: Inhibitory concentration against L1210 murine leukemia cell line. The class given is functional, cell-based. As to conditions: Mus musculus. A digest of the protocol:
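L1210 cells grown in RPMI 1640 with 10% fetal calf serum, 2 mM L-glutamine, penicillin/streptomycin and 10 mM HEPES (pH 7.4). Cells exposed 48 h to graded concentrations (nine serial dilutions, triplicate). Viability read by microculture tetrazolium assay. IC50 = concentration reducing optical density by 50% versus untreated controls.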

Series [2] relates to L1210. Put plainly: Percentage of L1210 cell line in G2M-phase of cell cycle at 5 uM. It counts as functional, Mus musculus. The method in brief:
(§1)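 L1210 cells (2.5 × 10^5 cells/mL) incubated 21 h with compound at the stated concentration. Cells fixed in 70% ethanol, then stained 30 min at 20 °C in PBS with 100 µg/mL RNase and 25 µg/mL propidium iodide. Flow cytometry on 10^4 cells per sample, 488 nm excitation, 615 nm long-pass emission. Output is the percentage of cells in each cycle phase.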

In series [3] the test system is L1210. In words: Percentage of L1210 cell line in G2M-phase of cell cycle at 25 uM. The class given is functional, Mus musculus. A digest of the protocol: as §1
The test system of series [4] is L1210. In words: Percentage of L1210 cell line in G2M-phase of cell cycle at 1 uM. The class given is functional, Mus musculus. A digest of the protocol:
as §1

Series [5] concerns L1210. In words: Percentage of L1210 cell line in G2M-phase of cell cycle at 50 uM. It counts as functional, Mus musculus. A digest of the protocol: as §1
Series [6] deals with L1210. In words: Percentage of L1210 cell line in 8 N-phase of cell cycle at 5 uM. The class given is functional, Mus musculus. A digest of the protocol:
as §1

The test system of series [7] is L1210. In words: Percentage of L1210 cell line in S-phase of cell cycle at 100 uM. The class given is functional, Mus musculus. A digest of the protocol: as §1
In series [8] the test system is L1210. Put plainly: Percentage of L1210 cell line in G1-phase of cell cycle at 25 uM. It counts as functional, Mus musculus. The method in brief: as §1
Series [9] concerns L1210. In words: Percentage of L1210 cell line in G2M-phase of cell cycle at 2 uM. It counts as functional, Mus musculus. The method in brief: as §1
In series [10] the test system is L1210. In words: Percentage of L1210 cell line in 8 N-phase of cell cycle at 10 uM. The class given is functional, Mus musculus. The method in brief: as §1
For series [11], the system named is L1210. In words: Percentage of L1210 cell line in G2M-phase of cell cycle at 10 uM. The class given is functional, Mus musculus. The method in brief:
as §1

Series [12] has as its system L1210. In words: Percentage of L1210 cell line in S-phase of cell cycle at 100 uM; NS = no specific effect (toxic at 10 uM). The class given is functional, cell-based. As to conditions: Mus musculus. The method in brief:
as §1

Series [13] relates to L1210. In words: Percentage of L1210 cell line in 8 N-phase of cell cycle at 1 uM. It counts as functional, Mus musculus. A digest of the protocol: as §1
Series [14] concerns L1210. In words: Percentage of L1210 cell line in 8 N-phase of cell cycle at 0.5 uM. The class given is functional, Mus musculus. A digest of the protocol: as §1
Series [15] has as its system L1210. Put plainly: Percentage of L1210 cell line in G2M-phase of cell cycle at 0.5 uM. It counts as functional, Mus musculus. A digest of the protocol: as §1
Series [16] relates to L1210. In words: Toxicity of compound was tested at 25 uM;Toxic. The class given is cell-based. To be noted: mouse, l1210, 25 µM.
The test system of series [17] is L1210. Put plainly: Percentage of L1210 cell line in G2M-phase of cell cycle at 100 uM. The class given is functional, Mus musculus. The method in brief: as §1
Series [18] concerns L1210. Put plainly: Percentage of L1210 cell line in S-phase of cell cycle at 100 uM; NS = no specific effect (toxic at 5 uM). The class given is functional, cell-based. As to conditions: Mus musculus. A digest of the protocol: as §1
Series [19] concerns L1210. Put plainly: Percentage of L1210 cell line in 8 N-phase of cell cycle at 1 uM; Toxic. It counts as toxicity, cell-based. As to conditions: mouse, l1210, 1 µM. A digest of the protocol: as §1
Series [20] has as its system L1210. Put plainly: Percentage of L1210 cell line in G2M-phase of cell cycle at 20 uM. The class given is functional, Mus musculus. A digest of the protocol:
as §1

Series [21] relates to L1210. Put plainly: Percentage of L1210 cell line in S-phase of cell cycle at 100 uM; NS = no specific effect (toxic at 2 uM). The class given is functional, cell-based. To be noted: Mus musculus. The method in brief: as §1

For `CN1c2cccnc2N(C)c2nc(CNCCCNCCCCNCCCNCc3ccc4c(n3)N(C)c3ncccc3N4C)ccc21`, in the series with L1210 [1], half-maximal inhibition (IC50) required 710 nM. The compound further had an Activity with L1210 [2] of 72%.

In the case of `CN(C)CCCNCc1ccc2c(n1)N(C)c1cccnc1N2C`, in the series on L1210 [1], 9200 nM corresponded to half-maximal inhibition (IC50). Also, the Activity with L1210 [3] came out at 39%.

`CN1c2cccnc2N(C)c2nc(C=O)ccc21` came in with an IC50 in the series on L1210 [1] of 20000 nM. In other words, the double-digit micromolar range.

`CN1c2cccnc2N(C)c2nc(CNCCCNCc3ccc4c(n3)N(C)c3ncccc3N4C)ccc21` displayed a half-inhibitory concentration (IC50) in the series with L1210 [1] of 430 nM. For the same compound, in the series with L1210 [4], the Activity is 68%.

On to `CN1c2ccc(C=O)nc2N(C)c2cccnc21`, for which the IC50 with L1210 [1] came out at 21600 nM. This compound also registered an Activity in the series with L1210 [5] of 90%.

`CN1c2cccnc2N(C)c2nc(CNCCCOCCCNCc3ccc4c(n3)N(C)c3ncccc3N4C)ccc21`: the results for the Activity with L1210 [6] and in the series on L1210 [2] were 18% and 78%, respectively. The same compound returned an IC50 with L1210 [1] of 680 nM.

As for `CN1c2cccnc2N(C)c2cccnc21`, it took 31100 nM to reach half-maximal inhibition in the series with L1210 [1] (IC50). In the series on L1210 [7], this compound gave an Activity of 51%.

In the case of `CN(C)CCNCc1ccc2c(n1)N(C)c1cccnc1N2C`, in the series on L1210 [8], the Activity turned out to be 55%. The IC50 with L1210 [1] stood at 26700 nM.

The compound `CN1c2cccnc2N(C)c2nc(CNCCCNCc3ccc4c(n3)N(C)c3cccnc3N4C)ccc21` showed an IC50 in the series with L1210 [1] of 480 nM. The compound further gave an Activity in the series on L1210 [9] of 66%.

In the case of `CN(C)CCNCc1ccc2c(n1)N(C)c1ncccc1N2C`, the Activity in the series on L1210 [10] is 4%; with L1210 [11] it was 47%. For the same compound, half-maximal inhibition with L1210 [1] (IC50) required 11300 nM.

As for `CN(C)CCC(=O)NCc1ccc2c(n1)N(C)c1ncccc1N2C`, the IC50 in the series with L1210 [1] amounted to 21100 nM.

With `CN(CCCNCc1ccc2c(n1)N(C)c1cccnc1N2C)CCCNCc1ccc2c(n1)N(C)c1cccnc1N2C`, the IC50 in the series with L1210 [1] came to 3500 nM. The result with L1210 [12] was inactive.

In the case of `CN(C)CCCNCc1ccc2c(n1)N(C)c1ncccc1N2C`, the Activity with L1210 [13] turned out to be 14%; in the series with L1210 [4] it was 66%. For the same compound, in the series with L1210 [1], the IC50 stood at 170 nM.

As for `CN(C)CCCCNCc1ccc2c(n1)N(C)c1ncccc1N2C`, the Activity is 32% in the series on L1210 [14] and 54% with L1210 [15]. This compound gave an IC50 with L1210 [1] of 140 nM.

Regarding `CN(C)CCCCCNCc1ccc2c(n1)N(C)c1ncccc1N2C`, in the series with L1210 [1], the half-inhibitory concentration (IC50) was found to be 500 nM. The Activity entry in the series on L1210 [16] is listed as “Toxic”.

In the case of `CN(C)CCCNC(=O)c1ccc2c(n1)N(C)c1ncccc1N2C`, in the series with L1210 [1], the IC50 was determined as 1700 nM. The compound further came in with an Activity with L1210 [11] of 67%.

In the series with L1210 [1], `CN1c2cccnc2N(C)c2ncccc21` showed an IC50 of 34000 nM. Further, the Activity in the series with L1210 [17] is reported as 34%; in the series on L1210 [7], 49%.

In turn, `CN1c2cccnc2N(C)c2nc(CNCCNCc3ccc4c(n3)N(C)c3ncccc3N4C)ccc21` showed an IC50 in the series with L1210 [1] of 2700 nM. In addition, the Activity in the series with L1210 [11] is 79%.

With `CN1c2cccnc2N(C)c2nc(CNCCCCCCCNCc3ccc4c(n3)N(C)c3ncccc3N4C)ccc21`, the IC50 in the series with L1210 [1] worked out at 710 nM. For the same compound, in the series on L1210 [18], the result was inactive.

The compound `CN(C)CCCN(C)Cc1ccc2c(n1)N(C)c1ncccc1N2C` displayed a concentration for half-maximal inhibition (IC50) in the series on L1210 [1] of 11500 nM. That is a double-digit micromolar value.

As for `CN1c2cccnc2N(C)c2nc(CNCCCN)ccc21`, the Activity result is recorded as “Toxic” in the series with L1210 [19] and 65% in the series with L1210 [4]. The IC50 in the series with L1210 [1] is 140 nM.

For the compound `CN1c2cccnc2N(C)c2nc(CNCCCNCCCNCc3ccc4c(n3)N(C)c3ncccc3N4C)ccc21`, the Activity with L1210 [13] worked out at 18%; in the series on L1210 [4], 65%. In the series with L1210 [1], this compound had an IC50 of 360 nM.

As for `CN1c2cccnc2N(C)c2nc(CNCCNCCNCCNCc3ccc4c(n3)N(C)c3ncccc3N4C)ccc21`, in the series with L1210 [1], the midpoint of inhibition, the IC50, lay at 4100 nM. Further, the Activity with L1210 [20] turned out to be 70%.

For `CN1c2cccnc2N(C)c2nc(CNCCCCNCc3ccc4c(n3)N(C)c3ncccc3N4C)ccc21`, the IC50 in the series on L1210 [1] amounted to 1700 nM. Besides, the outcome in the series with L1210 [18] (in the assay text read “at 5 uM” for “at 100 uM”) was inactive.

`CN1c2ccc(CNCCCCCCCNCc3ccc4c(n3)N(C)c3cccnc3N4C)nc2N(C)c2cccnc21` returned an IC50 in the series with L1210 [1] of 500 nM. Besides, the outcome in the series with L1210 [21] was inactive.

The compound `CN1c2ccc(CNCCCNCc3ccc4c(n3)N(C)c3cccnc3N4C)nc2N(C)c2cccnc21` came in with an IC50 in the series on L1210 [1] of 4000 nM. In addition, in the series on L1210 [12], the outcome was inactive.

In general, IC50 refers to the concentration that gives 50% inhibition. The low end stands for greater potency in that assay, the high end for weaker potency in that assay.

(Values after ChEMBL document CHEMBL1148471, “Synthesis of mono- and bisdihydrodipyridopyrazines and assessment of their DNA binding and cytotoxic properties” (J Med Chem, 2004).)
